Data set [1] is described as follows: Cytotoxicity against Varicella zoster virus infected HEL cells assessed as alteration of cell morphology incubated for 3 days by microscopy. In kind it is cell-based. The following applies: human, HEL cells infected with Varicella zoster virus. The method in brief:
(§1)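 Cytotoxicity was given as the minimum cytotoxic concentration (MCC): the compound concentration causing a microscopically detectable change in HEL cell morphology.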

Data set [2] in a line: Selectivity index, ratio of CC50 for human cytomegalovirus AD169 infected HEL cells to EC50 for human cytomegalovirus AD169. Format: toxicity, cell-based. The following applies: HEL cells infected with human cytomegalovirus AD169, read-out: Ratio CC50/EC50.
The test system of a further data set is Influenza B virus. Put plainly: Antiviral activity against Influenza B virus. In kind it is functional, organism-based. Summed up: (§2)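 Confluent cell monolayers (HEL, Vero, HeLa or MDCK) in 96-well plates were infected with 100 CCID50 of virus in the presence of varying compound concentrations. Cytopathicity was scored once it reached completion in untreated infected controls.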

The test system of the next data set is Influenza A virus. Put plainly: Antiviral activity against Influenza A virus H1N1. Format: functional, organism-based. Summed up:
as §2

Another data set relates to Sindbis virus. Put plainly: Antiviral activity against Sindbis virus. In kind it is functional, organism-based.
In another data set the test system is Vaccinia virus. Put plainly: Antiviral activity against Vaccinia virus Lederle. In kind it is functional, organism-based. The settings on record: Orthopoxvirus vaccinia. The method in brief: as §2
Data set [3] relates to Human herpesvirus 2 strain G. Put plainly: Antiviral activity against HSV2 G Lyons. In kind it is functional, organism-based.
In a further data set the test system is Coxsackievirus B4. Put plainly: Antiviral activity against Human coxsackievirus B4. In kind it is functional, organism-based.
The test system of another data set is Punta Toro virus. The experiment in a line: Antiviral activity against Punta Toro virus. In kind it is functional, organism-based.
The test system of data set [4] is Mammalian orthoreovirus 1. Put plainly: Antiviral activity against Reovirus 1. Format: functional.
Data set [5] has as its system HEL. Put plainly: Cytotoxicity against Varicella zoster virus infected HEL cells assessed as cell growth inhibition incubated for 3 days by coulter counter method. The settings on record: human, 72 h.
Another data set has as its system Feline coronavirus. The experiment in a line: Antiviral activity against Feline coronavirus. In kind it is functional, organism-based.
The test system of data set [6] is HEL. Put plainly: Cytotoxicity against human cytomegalovirus infected HEL cells assessed as cell growth inhibition incubated for 3 days by coulter counter method. Format: cell-based. The settings on record: 72 h. Summed up:
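HEL cells were seeded at 5 × 10^3 cells/well and left to adhere and proliferate for 24 h, then compound-containing medium was added. After 3 days at 37 °C, cells were counted with a Coulter counter.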

For data set [7], the system named is Vesicular stomatitis virus. Put plainly: Antiviral activity against Vesicular stomatitis virus. Format: functional, organism-based. The method in brief:
as §2

Data set [8] has as its system Human immunodeficiency virus 2. Put plainly: Antiviral activity against HIV2 ROD infected in human CEM cells assessed as reduction in virus- induced cytopathicity incubated for 4 to 5 days by microscopy based virus syncytium formation assay. The settings on record: ISOLATE ROD, CCRF-CEM. Format: functional, organism-based. The method in brief:
(§3)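 CEM cells at ~3 × 10^5 cells/mL, infected with 100 CCID50 of HIV per mL in the presence of compound dilutions. Incubated 4–5 days at 37 °C in humidified CO2. Syncytium (giant cell) formation scored by microscopy.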
On the technique in general: Cytopathic effects are the visible damage that an infection or toxin causes in cultured cells.

A further data set deals with Human alphaherpesvirus 2. The experiment in a line: Antiviral activity against HSV2 Lyons. Format: functional, organism-based. The method in brief: (§4)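 Confluent cell monolayers in 96-well plates were inoculated with 100 CCID50 of virus together with varying compound concentrations. Cytopathicity was scored once it reached completion in untreated infected controls.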

Data set [9] can be described thus: Cytotoxicity against human cytomegalovirus infected HEL cells assessed as alteration of cell morphology incubated for 3 days by microscopy. In kind it is cell-based. The following applies: HEL cells infected with human cytomegalovirus. Summed up:
as §1

Another data set deals with Human alphaherpesvirus 1. Put plainly: Antiviral activity against HSV1 KOS. In kind it is functional, organism-based. The method in brief: as §4
Data set [10] in a line: Selectivity index, ratio of CC50 for human cytomegalovirus Davis infected HEL cells to EC50 for human cytomegalovirus Davis. Format: toxicity, cell-based. The settings on record: HEL cells infected with human cytomegalovirus Davis, read-out: Ratio CC50/EC50.
The next data set has as its system Human respirovirus 3. Put plainly: Antiviral activity against Parainfluenza 3 virus. Format: functional, organism-based.
Another data set concerns Human betaherpesvirus 5. The experiment in a line: Antiviral activity against human cytomegalovirus Davis infected in HEL cells assessed as reduction in viral plaque formation. Format: functional, organism-based. The following applies: Human betaherpesvirus 5, Davis. Summed up: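 Confluent HEL fibroblasts were infected with 100 PFU of HCMV in the presence of varying compound concentrations. Plaques were counted once plaque formation was complete in untreated infected controls.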

The next data set has as its system Influenza A virus H3N2. The experiment in a line: Antiviral activity against Influenza A virus H3N2. In kind it is functional, organism-based. The method in brief: as §2
Data set [11] concerns Human immunodeficiency virus 1. The experiment in a line: Antiviral activity against HIV1 3B infected in human CEM cells assessed as reduction in virus- induced cytopathicity incubated for 4 to 5 days by microscopy based virus syncytium formation assay. In kind it is functional, organism-based. The following applies: CCRF-CEM. Summed up:
as §3

From ChEMBL document CHEMBL3621200, “Toward the discovery of dual HCMV-VZV inhibitors: Synthesis, structure activity relationship analysis, and cytotoxicity studies of long chained 2-uracil-3-yl-N-(4-phenoxyphenyl)acetamides” (Bioorg Med Chem, 2015) come the findings set out here.

Each structure is given as a SMILES string. Active and inactive are the calls of the source. The calls are words filed in the database; no cut-off is given here.

With `O=C(Cn1c(=O)ccn(CCCCCOc2ccc(Br)cc2)c1=O)Nc1ccc(Oc2ccccc2)cc1`, the MCC at 72 h was above 100 µM in data set [1] and 20 µM in data set [9]. The selectivity ratio in data set [2] and in [10] was 9 each time. The inhibition entry (in the data set with Influenza B virus; with Influenza A virus; in the data set with Sindbis virus; with Vaccinia virus; in [3]; in the data set with Coxsackievirus B4) was “inactive” throughout. In addition, the inhibition result (in the data set on Punta Toro virus; in data set [4]; in the data set with Feline coronavirus; in data set [7]; in data set [8]; in the data set with Human alphaherpesvirus 2) was “inactive” throughout. Further, the inhibition entry (in the data set on Human alphaherpesvirus 1; in the data set with Human respirovirus 3; in the data set on Influenza A virus H3N2; in data set [11]) was “inactive” in each case. For the same molecule, the cytotoxic concentration (CC50) in the data set with HEL [5] and in the data set with HEL [6] was 8.7 µM each time. Further, the EC50 with Human betaherpesvirus 5 worked out at 0.97 µM.

One may read the CC50 as the concentration at which the toxic effect on the cells reaches its halfway point. By EC50 is commonly meant the concentration that produces a half-maximal response.
